# Measured values collected from several papers.
# Each line is one published result; the experiments were not run side by side.
# Target: Serine/threonine-protein kinase 17A (STK17A, Homo sapiens, UniProt Q9UEE5)
# Residues used in one study (Q9UEE5 1-414): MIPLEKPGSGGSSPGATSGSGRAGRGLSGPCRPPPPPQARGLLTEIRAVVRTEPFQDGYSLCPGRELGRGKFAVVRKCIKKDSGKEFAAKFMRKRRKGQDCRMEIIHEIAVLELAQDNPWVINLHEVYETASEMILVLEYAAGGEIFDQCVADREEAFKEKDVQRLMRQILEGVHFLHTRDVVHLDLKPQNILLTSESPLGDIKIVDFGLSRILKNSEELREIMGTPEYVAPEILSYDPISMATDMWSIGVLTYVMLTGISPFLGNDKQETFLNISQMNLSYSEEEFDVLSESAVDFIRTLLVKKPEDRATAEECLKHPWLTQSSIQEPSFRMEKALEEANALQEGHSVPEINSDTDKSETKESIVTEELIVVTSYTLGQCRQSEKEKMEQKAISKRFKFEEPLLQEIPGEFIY
SMILES,assay,conditions,measurement,result
CCCCC(=O)Nc1ccc(-c2ccc3ncn(CCC)c(=O)c3c2)cn1,"binding, competition with immobilised ligand",0.5 µM,remaining binding,100%
Cc1cc(O)c(-c2ccc([C@@H](C)CN(C)C)cc2)c2c1[nH]c(=O)c1sccc12,"cell-free assay, inhibitor",0.1 µM,inhibition,3.3%
Cc1ccc(NC(=O)c2ccnc(C(F)(F)F)c2)cc1-c1cc(OCCO)nc(N2CCOCC2)c1,binding,1 µM,remaining binding,91%
CC#CC(=O)N1CCC[C@H]1c1nc(-c2ccc(C(=O)Nc3ccccn3)cc2)c2c(N)nccn12,"enzyme activity, inhibitor",1 µM,inhibition,0%
COc1ccc2oc(-c3ccc4nc(N)oc4c3)c/c(=N\c3ccccc3NC(=O)CCN)c2c1,binding,1 µM,remaining binding,89%
CC(C)S(=O)(=O)c1ccc2nccc(Nc3ccc4sc(C5CCCC5)nc4c3)c2c1,"enzyme activity, inhibitor",1 µM,activity vs control,108%
C=CC(=O)N1CCC[C@@H](n2nc(-c3ccc(Oc4ccccc4)cc3)c3c(N)ncnc32)C1,"enzyme activity, inhibitor",1 µM,inhibition,8%
COc1ccc2[nH]c3c4[nH]c5ccc(OC)cc5c4c4c(c3c2c1)C(=O)NC4=O,binding,1 µM,remaining binding,0.4%
